Screening results: PubChem, several laboratories
Rows were chosen to be rich in hits. Some 4.1% of all compounds tested hit in one or more screens of this group.
KCNK3 block – human KCNK3 channel inhibition, primary screen | B-score at 10 µM | CHO-KCNK3 thallium flux, FluxOR fluorescence; hits give low values | O14649 | actives 0.84% (n = 340,000) | AID 602410;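 active means B-score under library mean minus 4 SD, starting fluorescence ratio at most library mean plus 5 SD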;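 further: more negative B-score means stronger inhibition of thallium flux through KCNK3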
Target sequence (O14649 whole entry, looked up): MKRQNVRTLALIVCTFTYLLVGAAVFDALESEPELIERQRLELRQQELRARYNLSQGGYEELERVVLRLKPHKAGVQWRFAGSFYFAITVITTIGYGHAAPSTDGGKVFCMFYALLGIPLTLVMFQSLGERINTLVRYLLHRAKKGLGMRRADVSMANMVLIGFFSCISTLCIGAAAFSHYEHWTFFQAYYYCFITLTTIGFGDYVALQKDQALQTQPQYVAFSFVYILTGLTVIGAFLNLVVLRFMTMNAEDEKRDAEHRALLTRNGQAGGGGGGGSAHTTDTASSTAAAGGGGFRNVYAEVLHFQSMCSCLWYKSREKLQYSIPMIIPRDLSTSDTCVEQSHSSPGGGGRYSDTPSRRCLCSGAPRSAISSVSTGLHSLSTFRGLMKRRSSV
hERG rescue – compounds protecting human hERG from proarrhythmic drug block; Q12809; CHO-hERG, FluxOR thallium flux, dofetilide IC70 present; activation (rescue from dofetilide block), less the hit threshold, % at 10 µM; actives 0.51% (n = 310,000);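 active means activation above the mean of controls blocked by dofetilide plus 5 SD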;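 further: thallium influx through hERG after potassium depolarization seen as dye fluorescence rise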
KCNQ1 act – human KCNQ1 channel potentiation or activation; CHO-K1 KCNQ1, thallium flux FluxOR fluorescence; hits give high values; B-score at 10 µM; actives 0.35% (n = 310,000); AID 2648;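 active means fluorescence ratio B-score, a plate-corrected score, at least three library SD, with initial intensity B-score within 5 SD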
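Assay system: CHO-K1 cells stably expressing KCNQ1; Medium: assay buffer with matched DMSO; Also added: K+/Tl+ depolarizing stimulus; Dosing: single dose; Timing: dye 90 min, compound 20 min, room temperature; Measured by: kinetic FluxOR thallium fluorescence, 10-s 1-Hz baseline, 110-s post-stimulus read; Read-out: peak-minus-minimum fluorescence over initial fluorescence, negative-control normalized, B-scored.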
KCNK9 inh – human KCNK9 channel inhibition; HEK293 KCNK9, FluxOR thallium flux fluorescence; hits give low values; B-score at 10 µM; actives 1.2% (n = 310,000); AID 488922;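 active means ratio B-score over 3 SD below the library mean, with starting fluorescence within 5 SD of its mean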;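 further: negative B-score means less thallium flux so channel inhibition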
Cl transport mod – modulates chloride dependent transport by human KCC2 | actives 2.2% (n = 190,000) | KCC2 cells, thallium flux FluoZin-2 fluorescence | Q9H2X9 | B-score of Tl+ flux slope (higher = more flux/activation; lower = inhibition) at 10 µM;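 active means thallium flux slope and its plate-corrected score both differing from the plate sample mean at a set confidence after two filtering rounds, in either direction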;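 further: slope of fluorescence scaled to starting intensity during 10 to 20 s after thallium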
KCNQ1 inh – inhibitors of human KCNQ1 potassium channel | P51787 | CHO-K1 KCNQ1, FluxOR thallium flux fluorescence; hits give high values | actives 1.3% (n = 310,000) | B-score at 10 µM;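 active means compounds whose thallium flux B-score, printed positive for inhibition, exceeds three library SD while starting fluorescence stays within three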;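 further: channel opened by potassium depolarization with thallium stimulus after 20 min compound exposure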
KCC2 sec1 – KCC2 (human) modulation, secondary assay; shares compounds with Cl transport mod; HEK293-KCC2, thallium flux, FluoZin2 fluorescence; hits give high values; normalised thallium flux (F/F0 slope) at 10 µM; actives 15% (n = 3,700);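 active means thallium flux slope above the same plate's solvent-only control mean plus 3 SD; inconclusive means the two replicate wells disagree; inactive means no significant difference from solvent-only control wells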
KCC2 bumet counter – thallium flux persisting under bumetanide in KCC2 cells, counter-screen secondary assay. shares compounds with Cl transport mod. HEK293-KCC2 + bumetanide/ouabain, thallium flux FluoZin2; hits give high values. normalized thallium flux at 10 µM. actives 49% (n = 3,700). AID 1714;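 active means thallium entry rate above the same plate's blocked-transporter control wells by more than 3 SD; inconclusive means the two repeat wells disagree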;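 further: raw slope of fluorescence over initial fluorescence between 10 and 20 s after thallium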
KCC2 secondary2 – KCC2 (human) modulation, second secondary assay; shares compounds with Cl transport mod; normalized thallium flux at 10 µM; AID 1715; actives 23% (n = 3,700); HEK293-KCC2, thallium flux FluoZin2 fluorescence; actives lie on both sides; F/F0 rise rate, 10–20 s post-thallium;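 active means thallium flux slope more than 3 SD above or below the plate's solvent-only control mean, mostly below; inconclusive means the two repeat wells disagreed; inactive means no significant shift from solvent-only controls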
HEK counter1 – parental HEK flux effect, counter-screen | shares compounds with Cl transport mod | HEK293 parental cells, thallium flux FluoZin2, ouabain; baseline-ratio fluorescence slope, 10–20 s after thallium | thallium flux rate (normalised fluorescence) at 10 µM | actives 46% (n = 3,700);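 active means thallium flux rate significantly above the same plate's solvent-only control wells, beyond their mean plus 3 SD; inconclusive means the two replicate wells gave conflicting results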
KCC2 ouabain – confirmation of human KCC2 modulators with ouabain | shares compounds with Cl transport mod | HEK293-KCC2, thallium flux FluoZin2 fluorescence; bidirectional: low = inhibitor, high = activator | raw Tl+ flux slope (below DMSO = inhibition, above = activation) at 10 µM | actives 48% (n = 3,700) | AID 1717;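 active means thallium flux slope beyond 3 SD from same-plate DMSO control mean in most replicates, usually higher, sometimes lower; inconclusive means repeat tests gave conflicting results; inactive means no significant difference from controls in most replicates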;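 further: slope of initial-normalized fluorescence between seconds 10 and 20 after thallium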
HEK counter2 – acts in parental HEK cells, second KCC2 counter-screen. shares compounds with Cl transport mod. HEK293 parental, thallium flux FluoZin-2 fluorescence slope. thallium flux slope at 10 µM. actives 33% (n = 3,700). AID 1718;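 active means thallium flux slope above the same plate's solvent-control mean plus 3 SD in both duplicate wells; inconclusive means duplicate wells that disagreed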;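 further: run without ouabain in cells lacking the KCC2 cotransporter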
Large screens that a line does not name were inactive (follow-up assays come after a bar, where shown).

COc1ccccc1CNC(=O)CSc1ccc(-c2cccs2)nn1	Cl transport mod -4.3 | KCC2 sec1 inactive | KCC2 bumet counter inactive | KCC2 secondary2 inactive | HEK counter1 inactive | KCC2 ouabain 0.015 | HEK counter2 inactive
CC(=O)N(C(C)=O)c1ncn(C)c1S(=O)(=O)Nc1ccccc1	none (no result: hERG rescue, KCNQ1 act, KCNK9 inh, Cl transport mod, KCNQ1 inh)
CCOc1ccc(NC(=O)CN(C)C(=O)C2CC(=O)N(c3cccc(SC)c3)C2)cc1OCC (configuration not stated)	none (no result: hERG rescue, KCNQ1 act, KCNK9 inh, Cl transport mod, KCNQ1 inh)
COc1ccc(-n2cc(-c3ccc(Cl)cc3)[nH]c2=S)cc1	Cl transport mod 5.66 | KCC2 sec1 0.0246 | KCC2 bumet counter 0.0132 | KCC2 secondary2 inactive | HEK counter1 0.00925 | KCC2 ouabain inactive | HEK counter2 inactive
Cc1cc(C)c(OCC(=O)Nc2nnc(C3CC3)s2)c(C)c1	none (no result: hERG rescue, KCNQ1 act, KCNK9 inh, Cl transport mod, KCNQ1 inh)
CN(CC(=O)Nc1cccc(F)c1)C(=O)CCCc1cccs1	none
Cc1ccc(Cn2ncc3c(NCCN(C)C)ncnc32)cc1	none (no result: Cl transport mod)
Cc1cccc(-n2cc(-c3ccc([N+](=O)[O-])cc3)[nH]c2=S)c1	Cl transport mod 5.1 | KCC2 sec1 inconclusive | KCC2 bumet counter 0.017 | KCC2 secondary2 inactive | HEK counter1 0.019 | KCC2 ouabain 0.028 | HEK counter2 0.015
COCC(C)NC(C(=O)Nc1ccc(Cl)c([N+](=O)[O-])c1)c1ccccc1 (configuration not stated)	none
CCc1cc2c(cc3c(=O)n(CC(=O)N4CCN(c5ccccn5)CC4)nc(CC)n32)s1	none (no result: Cl transport mod) | KCC2 sec1 inactive | KCC2 bumet counter inactive | KCC2 secondary2 inactive | HEK counter1 inactive | KCC2 ouabain inactive | HEK counter2 inactive
COc1cc2c(cc1OC)C(COc1ccc(C(C)C)cc1)NCC2 (configuration not stated)	none (no result: Cl transport mod)
CCOC(=O)c1cccc(C(=O)Nc2nc3ccc(OC)cc3s2)n1	KCNQ1 act 9, Cl transport mod 91 | KCC2 sec1 0.027 | KCC2 bumet counter 0.079 | KCC2 secondary2 inconclusive | HEK counter1 0.041 | KCC2 ouabain 0.041 | HEK counter2 0.039
O=C(O)/C=C/c1cn(Cc2ccccc2)nc1-c1ccccc1	Cl transport mod -3.23 | KCC2 sec1 inactive | KCC2 bumet counter inactive | KCC2 secondary2 inconclusive | HEK counter1 inactive | KCC2 ouabain 0.0154 | HEK counter2 inactive
CN1CCN(CC(=O)Nc2nc(-c3ccccc3)cs2)CC1	none (no result: Cl transport mod) | KCC2 sec1 inactive | KCC2 bumet counter 0.00874 | KCC2 secondary2 inactive | HEK counter1 inactive | KCC2 ouabain inactive | HEK counter2 inactive
CCOC(=O)COc1coc(CN2CCN(c3ccc(F)cc3)CC2)cc1=O	none (no result: Cl transport mod)
COc1cccc2sc(NC(=O)c3ccc(Br)s3)nc12	none
COc1ccc(S(=O)(=O)N2CCOCC2)cc1NC(=O)C1COc2ccccc2O1 (configuration not stated)	none (no result: Cl transport mod)
